Source: ChEMBL document CHEMBL2177069, “Novel peptidomimetic compounds containing redox active chalcogens and quinones as potential anticancer agents” (Eur J Med Chem, 2012)

How the values were obtained:
SW-620 = assay: Cytotoxicity against human SW620 cells; assay type: functional
OVCAR-3 = assay: Cytotoxicity against human OVCAR3 cells; assay type: functional
Saccharomyces cerevisiae [1] = assay: Growth inhibition of POS5-deficient Saccharomyces cerevisiae YPL188W mutant at 20 ug/disc after 24 to 48 hrs by agar diffusion assay; assay type: functional; conditions: read-out: DIZ
Outline: (§1)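 S. cerevisiae deletion mutants or wild type grown on YPD, seeded into liquid agar medium at an optical density of 0.1. 6 mm paper discs soaked with methanolic compound solution were placed on the plates and incubated at 30 °C. Growth was checked after 1 and 2 days, and the inhibition zone diameter was recorded in mm.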

SF-268 = assay: Cytotoxicity against human SF268 cells; assay type: functional
TK-10 = assay: Cytotoxicity against human TK10 cells; assay type: functional
Saccharomyces cerevisiae [2] = assay: Growth inhibition of UFD2-deficient Saccharomyces cerevisiae YDL190C mutant at 20 ug/disc after 24 to 48 hrs by agar diffusion assay; assay type: functional; conditions: read-out: DIZ; outline: as §1
LOX IMVI = assay: Cytotoxicity against human LOXIMVI cells; assay type: functional
SF-539 = assay: Cytotoxicity against human SF539 cells; assay type: functional
HT-29 = assay: Cytotoxicity against human HT-29 cells; assay type: functional
Saccharomyces cerevisiae [3] = assay: Growth inhibition of GSH2-deficient Saccharomyces cerevisiae YOL049W mutant at 20 ug/disc after 24 to 48 hrs by agar diffusion assay; assay type: functional; conditions: read-out: DIZ; outline: as §1
PC-3 = assay: Cytotoxicity against human PC3 cells; assay type: functional
COLO 205 = assay: Cytotoxicity against human COLO205 cells; assay type: functional
HL-60 = assay: Cytotoxicity against human HL60 cells; assay type: functional
KM12 = assay: Cytotoxicity against human KM12 cells; assay type: functional
ACHN = assay: Cytotoxicity against human ACHN cells; assay type: functional
MCF7 = assay: Cytotoxicity against human MCF7 cells; assay type: functional
NCI-H522 = assay: Cytotoxicity against human NCI-H522 cells; assay type: functional
CAKI-1 = assay: Cytotoxicity against human Caki1 cells; assay type: functional
Saccharomyces cerevisiae [4] = assay: Growth inhibition of PST2-deficient Saccharomyces cerevisiae YDR032C mutant at 20 ug/disc 24 to 48 hrs by agar diffusion assay; assay type: functional; conditions: read-out: DIZ; outline: as §1
NCI-H226 = assay: Cytotoxicity against human NCI-H226 cells; assay type: functional
HCT-116 = assay: Cytotoxicity against human HCT116 cells; assay type: functional
Saccharomyces cerevisiae [5] = assay: Growth inhibition of SOD2-deficient Saccharomyces cerevisiae YHR008C mutant at 20 ug/disc 24 to 48 hrs by agar diffusion assay; assay type: functional; conditions: read-out: DIZ; outline: as §1
A-431 = assay: Cytotoxicity against human A431 cells after 24 hrs by MTT assay; assay type: functional, cell-based; conditions: A-431, 24 h
Outline: (§2)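 MTT assay. Cells were seeded at 50,000 cells/mL in medium with 10% fetal calf serum and grown for two days at 37 °C, 10% CO2. Serial dilutions of compound were then added for 24 h. MTT was added (final 0.5 mg/mL) for 2 h, and the formazan was pelleted, washed, dissolved in isopropanol with 0.4% HCl and read at 590 nm. IC50 is the concentration giving 50% of untreated-control absorbance, taken from dose-response curves; mean of two parallel experiments.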

RPMI-8226 = assay: Cytotoxicity against human RPMI8226 cells; assay type: functional
Malme-3M = assay: Cytotoxicity against human MALME-3M cells; assay type: functional
NCI/ADR-RES = assay: Cytotoxicity against human NCI/ADR-RES cells; assay type: functional
[6] = Cytotoxicity against human PHF cells after 24 hrs by MTT assay; assay type: cell-based; outline: as §2
UACC-62 = assay: Cytotoxicity against human UACC62 cells; assay type: functional
IGROV-1 = assay: Cytotoxicity against human IGROV1 cells; assay type: functional
NCI-H23 = assay: Cytotoxicity against human NCI-H23 cells; assay type: functional
[7] = read-out: pLC50 (the source's name) (converted)

Compound `CC1=C([Se]CC(OC(=O)[C@@H](CSSC(C)(C)C)NC(=O)C(C)(C)C)C(=O)NCCCCCC(=O)OCc2ccccc2)C(=O)c2ccccc2C1=O` (stereo partly specified) has a GI50 (SW-620) of 2.29 µM, an LC50 (SW-620) of 15.8 µM and a TGI (SW-620; read-out: pTGI (converted)) of 5.25 µM. The GI50 (OVCAR-3) was 1.86 µM, the LC50 (OVCAR-3) was 6.17 µM and the TGI (OVCAR-3; read-out: pTGI (converted)) was 3.39 µM. The zone of inhibition at 20 µg/disc (Saccharomyces cerevisiae [1]) was 0 mm, the GI50 (SF-268) was 1.91 µM and the LC50 (SF-268) was 6.46 µM. For the same compound, the TGI (SF-268; read-out: pTGI (converted)) was 3.55 µM, the GI50 (TK-10) was 2.4 µM and the LC50 (TK-10) was 8.13 µM. It also gave a TGI (TK-10; read-out: pTGI (converted)) of 4.47 µM, a zone of inhibition at 20 µg/disc (Saccharomyces cerevisiae [2]) of 0 mm and a GI50 (LOX IMVI) of 2.57 µM. For the same compound, the LC50 (LOX IMVI) was 42.7 µM, the TGI (LOX IMVI; read-out: pTGI (converted)) was 7.59 µM and the GI50 (SF-539) was 1.91 µM. For the same compound, the LC50 (SF-539) was 5.89 µM, the TGI (SF-539; read-out: pTGI (converted)) was 3.39 µM and the GI50 (HT-29) was 2.69 µM. The LC50 (HT-29) was greater than 100 µM, the TGI (HT-29; read-out: pTGI (converted)) was 7.41 µM and the zone of inhibition at 20 µg/disc (Saccharomyces cerevisiae [3]) was 0 mm. For the same compound, the GI50 (PC-3) was 1.51 µM, the LC50 (PC-3) was 8.71 µM and the TGI (PC-3; read-out: pTGI (converted)) was 3.63 µM. The GI50 (COLO 205) was 1.82 µM, the CC50 (COLO 205; [7]) was 6.76 µM and the TGI (COLO 205; read-out: pTGI (converted)) was 3.47 µM. It also gave a GI50 (HL-60) of 2.51 µM, an LC50 (HL-60) greater than 100 µM and a TGI (HL-60; read-out: pTGI (converted)) of 6.03 µM. It also gave a GI50 (KM12) of 1.78 µM, an LC50 (KM12) of 6.76 µM and a TGI (KM12; read-out: pTGI (converted)) of 3.47 µM. It also gave a GI50 (ACHN) of 2.14 µM, an LC50 (ACHN) of 14.5 µM and a TGI (ACHN; read-out: pTGI (converted)) of 4.9 µM. The GI50 (MCF7) was 3.02 µM, the LC50 (MCF7) was 50.1 µM and the TGI (MCF7; read-out: pTGI (converted)) was 9.77 µM. The GI50 (NCI-H522) was 1.7 µM, the LC50 (NCI-H522) was 6.17 µM and the TGI (NCI-H522; read-out: pTGI (converted)) was 3.24 µM. For the same compound, the GI50 (CAKI-1) was 2.19 µM, the LC50 (CAKI-1) was 9.33 µM and the TGI (CAKI-1; read-out: pTGI (converted)) was 4.57 µM. It also gave a zone of inhibition at 20 µg/disc (Saccharomyces cerevisiae [4]) of 11 mm, a GI50 (NCI-H226) of 2.34 µM and a CC50 (NCI-H226; [7]) of 9.12 µM. For the same compound, the TGI (NCI-H226; read-out: pTGI (converted)) was 4.68 µM, the GI50 (HCT-116) was 1.55 µM and the LC50 (HCT-116) was 8.91 µM. For the same compound, the TGI (HCT-116; read-out: pTGI (converted)) was 3.72 µM, the zone of inhibition at 20 µg/disc (Saccharomyces cerevisiae [5]) was 0 mm and the IC50 (A-431) was 4 µM. The GI50 (RPMI-8226) was 2.34 µM, the LC50 (RPMI-8226) was greater than 100 µM and the TGI (RPMI-8226; read-out: pTGI (converted)) was 6.76 µM. It also gave a GI50 (Malme-3M) of 2.51 µM, an LC50 (Malme-3M) of 13.5 µM and a TGI (Malme-3M; read-out: pTGI (converted)) of 5.13 µM. The GI50 (NCI/ADR-RES) was 3.39 µM, the CC50 (NCI/ADR-RES; [7]) was greater than 100 µM and the TGI (NCI/ADR-RES; read-out: pTGI (converted)) was 11.5 µM. It also gave an IC50 [6] of 4 µM, a GI50 (UACC-62) of 1.95 µM and an LC50 (UACC-62) of 8.13 µM. It also gave a TGI (UACC-62; read-out: pTGI (converted)) of 3.98 µM, a GI50 (IGROV-1) of 1.91 µM and an LC50 (concentration killing 50% of cells) (IGROV-1) of 7.08 µM. It also gave a TGI (IGROV-1; read-out: pTGI (converted)) of 3.63 µM, a GI50 (NCI-H23) of 2.4 µM and an LC50 (NCI-H23) greater than 100 µM. The TGI (NCI-H23; read-out: pTGI (converted)) was 7.08 µM.
